Results from ChEMBL document CHEMBL4373718, “Germacrane Sesquiterpenoids as a New Type of Anticardiac Fibrosis Agent Targeting Transforming Growth Factor β Type I Receptor” (J Med Chem, 2019).
Calls of active or inactive are those of the source. The rule behind the calls is not given here.

What was measured:
[1] = biological target: T1, TGF-beta receptor type-1 (Rattus norvegicus) (UniProt P80204); assay: Inhibition of TGFbeta1 receptor in TGFbeta1-stimulated Sprague-Dawley rat cardiac fibroblasts assessed as reduction in fibronectin mRNA expression at 2.5 to 10 uM measured after 12 hrs by qRT-PCR analysis
T1 sequence (whole entry): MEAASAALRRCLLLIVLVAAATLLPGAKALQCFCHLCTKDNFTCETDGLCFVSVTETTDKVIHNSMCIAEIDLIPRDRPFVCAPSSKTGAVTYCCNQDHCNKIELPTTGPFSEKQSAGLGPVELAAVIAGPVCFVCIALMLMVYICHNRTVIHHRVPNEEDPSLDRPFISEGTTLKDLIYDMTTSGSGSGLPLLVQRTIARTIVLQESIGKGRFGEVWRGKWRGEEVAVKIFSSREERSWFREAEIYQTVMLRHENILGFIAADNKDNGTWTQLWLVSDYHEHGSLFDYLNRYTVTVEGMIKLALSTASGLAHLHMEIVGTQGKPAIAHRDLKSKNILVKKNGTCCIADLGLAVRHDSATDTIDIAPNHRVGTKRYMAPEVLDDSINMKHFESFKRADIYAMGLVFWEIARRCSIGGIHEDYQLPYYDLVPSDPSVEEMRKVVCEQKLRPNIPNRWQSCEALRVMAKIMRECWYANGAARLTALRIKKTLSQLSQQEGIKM
Outline: (§1)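 Primary rat cardiac fibroblasts (3×10^5 per well) treated with compound plus 10 ng/mL TGFβ1 for 12 h. Total RNA extracted and target transcripts measured by SYBR Green qRT-PCR, normalized to GAPDH.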

[2] = biological target: T1, TGF-beta receptor type-1 (Rattus norvegicus); assay: Inhibition of TGFbeta1 receptor in TGFbeta1-stimulated Sprague-Dawley rat cardiac fibroblasts assessed as reduction in collagen 1 mRNA expression at 2.5 to 10 uM measured after 12 hrs by qRT-PCR analysis; outline: as §1
[3] = biological target: T1, TGF-beta receptor type-1 (Rattus norvegicus); assay: Inhibition of TGFbeta1 receptor in TGFbeta1-stimulated Sprague-Dawley rat cardiac fibroblasts assessed as reduction in Smad3 phosphorylation at 10 uM measured after 5 to 30 mins by Western blot analysis
[4] = biological target: T1, TGF-beta receptor type-1 (Rattus norvegicus); assay: Inhibition of TGFbeta1 receptor in TGFbeta1-stimulated Sprague-Dawley rat cardiac fibroblasts assessed as reduction in Smad2 phosphorylation at 10 uM measured after 5 to 30 mins by Western blot analysis
[5] = biological target: T1, TGF-beta receptor type-1 (Rattus norvegicus); assay: Inhibition of TGFbeta1 receptor in TGFbeta1-stimulated Sprague-Dawley rat cardiac fibroblasts assessed as reduction in Smad2 nuclear translocation at 10 uM measured after 5 mins by Western blot analysis
Outline: (§2)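 Primary rat cardiac fibroblasts treated with 10 µM compound plus 10 ng/mL TGFβ1 for 5 min. Nuclear and cytosolic fractions separated with a kit and Smad2/Smad3 measured by Western blot.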

[6] = biological target: T1, TGF-beta receptor type-1 (Rattus norvegicus); assay: Inhibition of TGFbeta1 receptor in TGFbeta1-stimulated Sprague-Dawley rat cardiac fibroblasts assessed as reduction in Smad3 nuclear translocation at 10 uM measured after 5 mins by Western blot analysis; outline: as §2
Rattus norvegicus [7] = organism: Rattus norvegicus; assay: Effect on TGFbeta2 receptor expression in TGFbeta1-stimulated Sprague-Dawley rat cardiac fibroblasts at 2.5 to 10 uM measured after 5 mins by Western blot analysis; assay type: functional
Rattus norvegicus [8] = assay: Antifibrotic activity in abdominal aortic constriction Sprague-Dawley rat model of cardiac fibrosis assessed as down regulation of collagen expression in heart at 5 mg/kg, ip administered once daily for 4 weeks measured post-last dose by Western blot analysis; assay type: functional, organism-based
Outline: (§3)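 AAC rats dosed ip daily for 4 weeks, n=8 per group. Hearts homogenized in lysis buffer with protease and phosphatase inhibitors and spun at 12,000 rpm for 30 min at 4 °C. Nuclear and cytoplasmic fractions prepared with a kit. Protein measured by BCA; 30 µg run on 10% SDS-PAGE, transferred to PVDF and immunoblotted; bands quantified by densitometry.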

Rattus norvegicus [9] = assay: Antifibrotic activity in abdominal aortic constriction Sprague-Dawley rat model of cardiac fibrosis assessed as reduction in Smad2 nuclear translocation in heart at 5 mg/kg, ip administered once daily for 4 weeks measured post-last dose by Western blot analysis; assay type: functional, organism-based; outline: as §3
Rattus norvegicus [10] = assay: Antifibrotic activity in abdominal aortic constriction Sprague-Dawley rat model of cardiac fibrosis assessed as diastolic left ventricular anterior wall thickness at 5 mg/kg, ip administered once daily for 4 weeks measured post-last dose by echocardiography (reference value: 2.48 +/- 0.42 mm); assay type: functional
Rattus norvegicus [11] = assay: Antifibrotic activity in abdominal aortic constriction Sprague-Dawley rat model of cardiac fibrosis assessed as diastolic left ventricular posterior wall thickness at 5 mg/kg, ip administered once daily for 4 weeks measured post-last dose by echocardiography (reference value: 2.33 +/- 0.31 mm); assay type: functional
Rattus norvegicus [12] = assay: Antifibrotic activity in abdominal aortic constriction Sprague-Dawley rat model of cardiac fibrosis assessed as systolic left ventricular posterior wall thickness at 5 mg/kg, ip administered once daily for 4 weeks measured post-last dose by echocardiography (reference value: 3.62 +/- 0.26 mm); assay type: functional

inhibition [1]: Active
inhibition [2]: Active
inhibition [3]: Active
inhibition [4]: Active
inhibition [5]: Active
inhibition [6]: Active
Compound: C=C(C)[C@@H]1C/C=C(\C)C(=O)CCC2=C[C@@H]1OC2=O
Activity (Rattus norvegicus [7]): inactive
Activity (Rattus norvegicus [8]): Active
Activity (Rattus norvegicus [9]): Active
Activity (Rattus norvegicus [10]): 2.11 mm
Activity (Rattus norvegicus [11]): 2 mm
Activity (Rattus norvegicus [12]): 3.23 mm
